Data from PubChem BioAssay.
Records with an inconclusive call do not appear.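 Rule for the calls, unless noted: active = viability at or below 27.92% in each of two runs, the all-compound median minus 4 SD; inconclusive = no clear call, values can overlap the other calls; inactive = the rest.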

Assays:
[1] = S. cerevisiae growth inhibition in permissive medium (OD615), pilot counter-assay for S. cerevisiae lifespan shortening project, permissive growth control (AID 705;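 active = growth inhibition above 25% in both replicates, a cutoff set 3 SD above the mean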); settings: OD615, 24 h, at 10 µM, hits give high values
Outline: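 System: S. cerevisiae with engineered DeaD lifespan system. Medium: SC raffinose/galactose permissive medium. Doses: single compound dose of 10 µM, 0.25% DMSO final. Schedule: 24 h exposure, 30 °C. Measured by: OD615 turbidity read. Read-out: growth inhibition.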

[2] = S. cerevisiae growth inhibition in restrictive medium, OD615, pilot screen, restrictive growth control, yeast lifespan reduction project (AID 706;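 active = growth inhibition above a set limit, 3 SD over mean compound inhibition, in both replicates, cut at about 43% in these data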;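 note: modified DeaD lifespan yeast strain shifted to restrictive glucose medium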); settings: OD615, 48 h, at 10 µM, hits give high values
Outline: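 Assay system – genetically modified Saccharomyces cerevisiae, DeaD replicative lifespan assay strain · Medium – CSMM-D glucose medium · Doses – 10 µM compound, 0.25% DMSO · Times – 4 h pre-incubation, 48 h exposure at 30 °C · Signal – optical density at 615 nm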

[3] = doxorubicin toxicity protection in MRP-1 cells – H69AR cells, CellTiter-Glo, duplicate, MRP-1 activator project, pilot screen (AID 807;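 active = viability increase at or above a cutoff of the median across tested compounds plus 3 SD, cut at about 8.5% in these data, passing the limit was not always enough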;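 note: compound pretreatment 18-22 h then 72 h combined with doxorubicin; 0% = doxorubicin alone and 100% = vehicle without doxorubicin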); settings: H69AR viability with doxorubicin, CellTiter-Glo luminescence; at 10 µM; hits give high values
[4] = viability of HCT116 without oncogenic beta-catenin – human colon tumor cells, pilot screen (AID 823;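 active = cell viability at or below a set limit in both duplicate runs, the limit being the all-compound median minus 4 SD, cut at about 23% in these data, passing the limit was not always enough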;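 note: 0% = wells killed by 20 µM Hyamine and 100% = untreated DMSO cell wells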); settings: HCT116 beta-catenin knockout viability, CellTiter-Glo, 60 h; at 10 µM; hits give low values
[5] = viability of PTEN-null HCT116 cells – cell-based, HCT116 clonal line, CellTiter-Glo, pilot screen (AID 824); settings: HCT116 PTEN-deleted viability, 60 h, at 10 µM, hits give low values;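 note: 0% = 20 µM Hyamine control and 100% = vehicle cell control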
[6] = RAM pathway blockade in budding yeast – dse1pr::URA3 reporter, 5-FOA selection, pilot screen (AID 869;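 active = inhibition over a set limit, the all-compound mean plus 3 SD, in both replicate runs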;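 note: 0% = DMSO wells with no growth and 100% = 10 µM 1-NA-PP1 with full growth; RAM network block rescues cells from 5-FOA so hits raise OD615 growth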); settings: S. cerevisiae dse1pr::URA3 5-FOA growth, OD615, 2 d; at 10 µM; hits give high values; strain carries analog-sensitive mutant Cbk1 kinase
[7] = RAM signaling pathway blockade in yeast – S. cerevisiae, Pdr1DBD-CYC8 efflux-inhibited sensitized strain, primary screen (AID 1298;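 active = RAM network inhibition above 8.4% in each of two replicates, 3 SD over the compound average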;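 note: 0% = DMSO untreated cells without growth and 100% = 10 µM 1-NA-PP1 full growth; higher means more yeast growth rescued from 5-FOA killing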); settings: S. cerevisiae cbk1-as DSE1-URA3 strain, 5-FOA growth OD615, 2 d; at 50 µM; hits give high values

C=CCOC(=O)C1=C(C)N=C2SCCC(=O)N2C1c1ccc(OC(=O)c2ccco2)cc1 (stereo unspecified)
inactive: growth inhibition [1] 5.35% | growth inhibition [2] 24.3% | viability increase [3] -0.72% | viability [4] 94.2% | viability [5] 85.8% | inhibition [6] 1.94% | RAM network inhibition [7] 5.69%

Cc1ccc(OCCn2c(C)c(/C=N/n3cnnc3)c3ccccc32)cc1
inactive: growth inhibition [1] 8.46% | growth inhibition [2] 22.9% | viability increase [3] -6.55% | viability [4] 81.5% | viability [5] 76% | inhibition [6] 0.8% | RAM network inhibition [7] 1.89%

Cc1ccccc1NC(=O)CN1C(=O)COc2ccc(Cl)cc21
inactive: growth inhibition [1] -14.1% | growth inhibition [2] -18% | viability increase [3] 1.63% | viability [4] 95% | viability [5] 87.9% | inhibition [6] 0.995% | RAM network inhibition [7] 4.92%

CCOC(=O)c1cc2c(=O)n3ccccc3nc2n(CCOC)c1=NC(=O)C(C)(C)C
inactive: growth inhibition [1] -6.44% | growth inhibition [2] -18.2% | viability increase [3] -3.78% | viability [4] 93.6% | viability [5] 96.9% | inhibition [6] -0.545% | RAM network inhibition [7] 5.12%

Cc1ccc(C2CC(c3ccccc3Cl)n3nc(N)nc3N2)cc1 (stereo unspecified)
inactive: growth inhibition [1] 0.815% | growth inhibition [2] 6.86% | viability increase [3] 2.22% | viability [4] 99.7% | viability [5] 92.5% | inhibition [6] 1.88% | RAM network inhibition [7] 1.81%

Cc1ccc2oc(=O)c3cnn(CC(=O)N(CCC(C)C)Cc4ccco4)c3c2c1
inactive: growth inhibition [1] -4.76% | growth inhibition [2] -1.21% | viability increase [3] -3.21% | viability [4] 88.5% | viability [5] 87.3% | inhibition [6] 0.29% | RAM network inhibition [7] 5.23%

Cn1c(=O)c2c(nc(CN3CCOCC3)n2CCc2ccccc2)n(C)c1=O
inactive: growth inhibition [1] -8.53% | growth inhibition [2] -15.8% | viability increase [3] 3.73% | viability [4] 95% | viability [5] 94.7% | inhibition [6] 1.48% | RAM network inhibition [7] 0.56%

CC(CC1C(C#N)=C(N)OC2=C1C(=O)CCC2)c1ccccc1 (stereo unspecified)
inactive: growth inhibition [1] -23.1% | growth inhibition [2] -13.3% | viability increase [3] -1.89% | viability [4] 98.6% | viability [5] 99.3% | inhibition [6] 0.91% | RAM network inhibition [7] 5.88%

CCS(=O)(=O)N1CCN(c2cccc(C)c2C)CC1
inactive: growth inhibition [1] -12.4% | growth inhibition [2] -5.41% | viability increase [3] -1.48% | viability [4] 97.5% | viability [5] 89.3% | inhibition [6] 2.35% | RAM network inhibition [7] 4.29%

CCc1nnc(NC(=O)CN2CCOCC2)s1
inactive: growth inhibition [1] -2.81% | growth inhibition [2] -19.4% | viability increase [3] -1.62% | viability [4] 95.8% | viability [5] 101% | inhibition [6] 1.18% | RAM network inhibition [7] 6.14%

COC(=O)c1c(NC(=O)CCN2CCOCC2)sc2c1CCCC2
inactive: growth inhibition [1] -1.47% | growth inhibition [2] -2.81% | viability increase [3] -6.91% | viability [4] 88.4% | viability [5] 89.7% | inhibition [6] 0.935% | RAM network inhibition [7] 4.32%

CC(CCc1ccccc1)NC(=O)C1CCN(C(=O)c2sccc2-n2cccc2)CC1 (stereo unspecified)
inactive: growth inhibition [1] -4.79% | growth inhibition [2] 0.295% | viability increase [3] 2.68% | viability [4] 93.8% | viability [5] 89.3% | inhibition [6] 1.75% | RAM network inhibition [7] 2.14%

CC(C)COC(=O)C1C2C=CC3(CN(C4CCCC4)C(=O)C13)O2 (stereo unspecified)
inactive: growth inhibition [1] -14.1% | growth inhibition [2] -0.515% | viability increase [3] -1.25% | viability [4] 107% | viability [5] 92.8% | inhibition [6] 2.07% | RAM network inhibition [7] 2.04%

CC(=O)Oc1c(Cl)c(N2CCOCC2)c(OC(C)=O)c2ccccc12
inactive: growth inhibition [1] -22.8% | growth inhibition [2] -7.78% | viability increase [3] -6.81% | viability [4] 70.4% | viability [5] 79% | inhibition [6] -0.75% | RAM network inhibition [7] 2.47%

COc1ccccc1N=C(C)C1=C(O)CSC1=O
inactive: growth inhibition [1] -9.17% | growth inhibition [2] -5.92% | viability increase [3] -1.29% | viability [4] 99.6% | viability [5] 93.3% | inhibition [6] -0.17% | RAM network inhibition [7] 6.89%

O=C(CCc1ccccc1)Nc1nnc(-c2cccs2)o1
inactive: growth inhibition [1] -12.3% | growth inhibition [2] -2.62% | viability increase [3] -4.02% | viability [4] 103% | viability [5] 97.3% | inhibition [6] 1.6% | RAM network inhibition [7] 3.35%

COc1ccc(C(=O)N2CCN(C(=O)c3ccco3)CC2)cc1
inactive: growth inhibition [1] 1.98% | growth inhibition [2] 6.93% | viability increase [3] -2.64% | viability [4] 100% | viability [5] 98.8% | inhibition [6] 1.56% | RAM network inhibition [7] 4.49%

CCCCN(C)C(=O)c1ccc2c(c1)N(CC)C(=O)c1ccccc1S2(=O)=O
inactive: growth inhibition [1] -2.31% | growth inhibition [2] 3.19% | viability increase [3] -1.45% | viability [4] 87.8% | viability [5] 91.2% | inhibition [6] 1.74% | RAM network inhibition [7] 4.11%
